Where a SMILES comes first, the peptide text is derived from it. [ ]: non-standard residue; d: D form. Aib = CC(C)(N)C(=O)O
Columns and labels:
[1] = biological target: T1, Pituitary adenylate cyclase-activating polypeptide type I receptor (Homo sapiens, UniProt P41586); test: Agonist activity at human recombinant PAC1 receptor expressed in CHO cells assessed as PACAP38-induced calcium mobilization by FLIPR assay relative to PACAP38; type: functional, cell-based
Method in brief: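 CHO cells stably expressing recombinant human PAC1, plated 24 h before assay, loaded with fluo-4 AM for 60 min at 37 °C in the dark, then rinsed into HBSS for 15 min at 37 °C. Peptide was added 18 s into a 150 s read (ex 480/em 525 nm), at final concentrations of 1 × 10-12 to 1 × 10^-5 M. Response was normalised to 1 × 10^-5 M PACAP38 on each plate. EC50 and efficacy came from nonlinear regression; 4-10 independent assays in duplicate.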
Target sequence in this assay (P41586 21-468 limits assumed): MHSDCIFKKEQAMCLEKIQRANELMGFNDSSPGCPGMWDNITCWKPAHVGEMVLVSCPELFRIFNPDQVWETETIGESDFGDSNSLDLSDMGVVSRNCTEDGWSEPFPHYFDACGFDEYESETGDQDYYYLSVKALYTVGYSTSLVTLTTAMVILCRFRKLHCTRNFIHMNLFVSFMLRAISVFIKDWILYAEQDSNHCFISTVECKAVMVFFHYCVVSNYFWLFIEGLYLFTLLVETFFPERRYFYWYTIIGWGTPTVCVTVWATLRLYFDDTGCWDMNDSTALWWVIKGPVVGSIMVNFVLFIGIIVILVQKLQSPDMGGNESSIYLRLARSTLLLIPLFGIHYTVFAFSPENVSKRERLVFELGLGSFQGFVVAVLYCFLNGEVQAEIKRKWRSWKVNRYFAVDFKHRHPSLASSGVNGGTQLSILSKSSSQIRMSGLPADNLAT

[2] = biological target: T1, Pituitary adenylate cyclase-activating polypeptide type I receptor; test: Displacement of [125I]Ac-PACAP27 from human recombinant PAC1 receptor expressed in CHO cells by gamma- counter; type: cell-based
Target sequence in this assay (P41586 whole entry): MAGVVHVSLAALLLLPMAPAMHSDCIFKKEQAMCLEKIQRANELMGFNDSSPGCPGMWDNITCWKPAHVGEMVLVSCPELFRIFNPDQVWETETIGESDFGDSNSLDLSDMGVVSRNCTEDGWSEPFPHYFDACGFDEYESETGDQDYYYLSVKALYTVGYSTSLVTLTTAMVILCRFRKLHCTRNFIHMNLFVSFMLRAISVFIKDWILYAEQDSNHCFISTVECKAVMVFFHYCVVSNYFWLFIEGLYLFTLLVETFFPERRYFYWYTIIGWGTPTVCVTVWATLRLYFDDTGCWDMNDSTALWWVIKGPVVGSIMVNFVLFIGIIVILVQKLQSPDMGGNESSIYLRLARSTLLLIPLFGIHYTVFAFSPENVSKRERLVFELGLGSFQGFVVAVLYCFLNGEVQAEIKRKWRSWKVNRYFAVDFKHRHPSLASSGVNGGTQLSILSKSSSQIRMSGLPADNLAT

[3] = biological target: T1, Pituitary adenylate cyclase-activating polypeptide type I receptor; test: Agonist activity at human recombinant PAC1 receptor expressed in CHO cells assessed as PACAP38-induced calcium mobilization by FLIPR assay; type: functional, cell-based
Method in brief: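 CHO cells stably expressing recombinant human PAC1, plated 24 h before assay, loaded with fluo-4 AM for 60 min at 37 °C in the dark, then rinsed into HBSS for 15 min at 37 °C. EC50 and efficacy came from nonlinear regression; 4-10 independent assays in duplicate.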
Target sequence in this assay (P41586 whole entry): as above

SMILES	Emax [1]	IC50 [2]	EC50 [3]
CC[C@H](C)[C@H](NC(=O)CNC(=O)[C@H](CC(=O)O)NC(=O)[C@H](CO)NC(=O)[C@H](C)N)C(=O)N[C@@H](Cc1ccccc1)C(=O)N[C@H](C(=O)N[C@@H](CC(=O)O)C(=O)N[C@@H](CO)C(=O)N[C@@H](Cc1ccc(O)cc1)C(=O)N[C@@H](CO)C(=O)N[C@@H](CCCNC(=N)N)C(=O)N[C@@H](Cc1ccc(O)cc1)C(=O)N[C@@H](CCCNC(=N)N)C(=O)N[C@@H](CCCCN)C(=O)N[C@@H](CCC(N)=O)C(=O)N[C@@H](CCSC)C(=O)N[C@@H](C)C(=O)N[C@H](C(=O)N[C@@H](CCCCN)C(=O)N[C@@H](CCCCN)C(=O)N[C@@H](Cc1ccc(O)cc1)C(=O)N[C@@H](CC(C)C)C(=O)N[C@@H](C)C(=O)N[C@@H](C)C(=O)N[C@H](C(=O)N[C@@H](CC(C)C)C(N)=O)C(C)C)C(C)C)[C@@H](C)O	70%	335 nM	174 nM
CC[C@H](C)[C@H](NC(=O)CNC(=O)[C@H](CC(N)=O)NC(=O)[C@H](CO)NC(=O)[C@@H](N)Cc1cnc[nH]1)C(=O)N[C@@H](Cc1ccccc1)C(=O)N[C@H](C(=O)N[C@@H](CC(=O)O)C(=O)N[C@@H](CO)C(=O)N[C@@H](Cc1ccc(O)cc1)C(=O)N[C@@H](CO)C(=O)N[C@@H](CCCNC(=N)N)C(=O)N[C@@H](Cc1ccc(O)cc1)C(=O)N[C@@H](CCCNC(=N)N)C(=O)N[C@@H](CCCCN)C(=O)N[C@@H](CCC(N)=O)C(=O)N[C@@H](CCSC)C(=O)N[C@@H](C)C(=O)N[C@H](C(=O)N[C@@H](CCCCN)C(=O)N[C@@H](CCCCN)C(=O)N[C@@H](Cc1ccc(O)cc1)C(=O)N[C@@H](CC(C)C)C(=O)N[C@@H](C)C(=O)N[C@@H](C)C(=O)N[C@H](C(=O)N[C@@H](CC(C)C)C(=O)NCC(=O)N[C@@H](CCCCN)C(=O)N[C@@H](CCCNC(=N)N)C(=O)N[C@@H](Cc1ccc(O)cc1)C(=O)N[C@@H](CCCCN)C(=O)N[C@@H](CCC(N)=O)C(=O)N[C@@H](CCCNC(=N)N)C(=O)N[C@H](C(=O)N[C@@H](CCCCN)C(=O)N[C@@H](CC(N)=O)C(=O)N[C@@H](CCCCN)C(N)=O)C(C)C)C(C)C)C(C)C)[C@@H](C)O (H-HSNGIFTDSYSRYRKQMAVKKYLAAVLGKRYKQRVKNK-NH2)	22.1%	9.2 nM	52.2 nM
CC[C@H](C)[C@H](NC(=O)CNC(=O)[C@H](CC(=O)O)NC(=O)C(C)(C)NC(=O)[C@@H](N)Cc1cnc[nH]1)C(=O)N[C@@H](Cc1ccccc1)C(=O)N[C@H](C(=O)N[C@@H](CC(=O)O)C(=O)N[C@@H](CO)C(=O)N[C@@H](Cc1ccc(O)cc1)C(=O)N[C@@H](CO)C(=O)N[C@@H](CCCNC(=N)N)C(=O)N[C@@H](Cc1ccc(O)cc1)C(=O)N[C@@H](CCCNC(=N)N)C(=O)N[C@@H](CCCCN)C(=O)N[C@@H](CCC(N)=O)C(=O)N[C@@H](CCSC)C(=O)N[C@@H](C)C(=O)N[C@H](C(=O)N[C@@H](CCCCN)C(=O)N[C@@H](CCCCN)C(=O)N[C@@H](Cc1ccc(O)cc1)C(=O)N[C@@H](CC(C)C)C(=O)N[C@@H](C)C(=O)N[C@@H](C)C(=O)N[C@H](C(=O)N[C@@H](CC(C)C)C(=O)NCC(=O)N[C@@H](CCCCN)C(=O)N[C@@H](CCCNC(=N)N)C(=O)N[C@@H](Cc1ccc(O)cc1)C(=O)N[C@@H](CCCCN)C(=O)N[C@@H](CCC(N)=O)C(=O)N[C@@H](CCCNC(=N)N)C(=O)N[C@H](C(=O)N[C@@H](CCCCN)C(=O)N[C@@H](CC(N)=O)C(=O)N[C@@H](CCCCN)C(N)=O)C(C)C)C(C)C)C(C)C)[C@@H](C)O (H-H[Aib]DGIFTDSYSRYRKQMAVKKYLAAVLGKRYKQRVKNK-NH2)	94.8%	7.2 nM	4.3 nM
CC[C@H](C)[C@H](NC(=O)CNC(=O)[C@H](CCCC(=O)O)NC(=O)[C@H](CO)NC(=O)[C@@H](N)Cc1cnc[nH]1)C(=O)N[C@@H](Cc1ccccc1)C(=O)N[C@H](C(=O)N[C@@H](CC(=O)O)C(=O)N[C@@H](CO)C(=O)N[C@@H](Cc1ccc(O)cc1)C(=O)N[C@@H](CO)C(=O)N[C@@H](CCCNC(=N)N)C(=O)N[C@@H](Cc1ccc(O)cc1)C(=O)N[C@@H](CCCNC(=N)N)C(=O)N[C@@H](CCCCN)C(=O)N[C@@H](CCC(N)=O)C(=O)N[C@@H](CCSC)C(=O)N[C@@H](C)C(=O)N[C@H](C(=O)N[C@@H](CCCCN)C(=O)N[C@@H](CCCCN)C(=O)N[C@@H](Cc1ccc(O)cc1)C(=O)N[C@@H](CC(C)C)C(=O)N[C@@H](C)C(=O)N[C@@H](C)C(=O)N[C@H](C(=O)N[C@@H](CC(C)C)C(N)=O)C(C)C)C(C)C)[C@@H](C)O	29.3%	818 nM	834 nM

Further molecules by falling IC50 [2], results first:

Emax [1]	IC50 [2]	EC50 [3]	SMILES
87.6%	7 nM	1.5 nM	CC[C@H](C)[C@H](NC(=O)CNC(=O)[C@H](CCC(=O)O)NC(=O)[C@H](CO)NC(=O)[C@@H](N)Cc1cnc[nH]1)C(=O)N[C@@H](Cc1ccccc1)C(=O)N[C@H](C(=O)N[C@@H](CC(=O)O)C(=O)N[C@@H](CO)C(=O)N[C@@H](Cc1ccc(O)cc1)C(=O)N[C@@H](CO)C(=O)N[C@@H](CCCNC(=N)N)C(=O)N[C@@H](Cc1ccc(O)cc1)C(=O)N[C@@H](CCCNC(=N)N)C(=O)N[C@@H](CCCCN)C(=O)N[C@@H](CCC(N)=O)C(=O)N[C@@H](CCSC)C(=O)N[C@@H](C)C(=O)N[C@H](C(=O)N[C@@H](CCCCN)C(=O)N[C@@H](CCCCN)C(=O)N[C@@H](Cc1ccc(O)cc1)C(=O)N[C@@H](CC(C)C)C(=O)N[C@@H](C)C(=O)N[C@@H](C)C(=O)N[C@H](C(=O)N[C@@H](CC(C)C)C(=O)NCC(=O)N[C@@H](CCCCN)C(=O)N[C@@H](CCCNC(=N)N)C(=O)N[C@@H](Cc1ccc(O)cc1)C(=O)N[C@@H](CCCCN)C(=O)N[C@@H](CCC(N)=O)C(=O)N[C@@H](CCCNC(=N)N)C(=O)N[C@H](C(=O)N[C@@H](CCCCN)C(=O)N[C@@H](CC(N)=O)C(=O)N[C@@H](CCCCN)C(N)=O)C(C)C)C(C)C)C(C)C)[C@@H](C)O (H-HSEGIFTDSYSRYRKQMAVKKYLAAVLGKRYKQRVKNK-NH2)
101%	4 nM	0.8 nM	CC[C@H](C)[C@H](NC(=O)CNC(=O)[C@H](CC(=O)O)NC(=O)[C@H](CO)NC(=O)[C@@H](N)Cc1cnc[nH]1)C(=O)N[C@@H](Cc1ccccc1)C(=O)N[C@@H](C)C(=O)N[C@@H](CC(=O)O)C(=O)N[C@@H](CO)C(=O)N[C@@H](Cc1ccc(O)cc1)C(=O)N[C@@H](CO)C(=O)N[C@@H](CCCNC(=N)N)C(=O)N[C@@H](Cc1ccc(O)cc1)C(=O)N[C@@H](CCCNC(=N)N)C(=O)N[C@@H](CCCCN)C(=O)N[C@@H](CCC(N)=O)C(=O)N[C@@H](CCSC)C(=O)N[C@@H](C)C(=O)N[C@H](C(=O)N[C@@H](CCCCN)C(=O)N[C@@H](CCCCN)C(=O)N[C@@H](Cc1ccc(O)cc1)C(=O)N[C@@H](CC(C)C)C(=O)N[C@@H](C)C(=O)N[C@@H](C)C(=O)N[C@H](C(=O)N[C@@H](CC(C)C)C(=O)NCC(=O)N[C@@H](CCCCN)C(=O)N[C@@H](CCCNC(=N)N)C(=O)N[C@@H](Cc1ccc(O)cc1)C(=O)N[C@@H](CCCCN)C(=O)N[C@@H](CCC(N)=O)C(=O)N[C@@H](CCCNC(=N)N)C(=O)N[C@H](C(=O)N[C@@H](CCCCN)C(=O)N[C@@H](CC(N)=O)C(=O)N[C@@H](CCCCN)C(N)=O)C(C)C)C(C)C)C(C)C (H-HSDGIFADSYSRYRKQMAVKKYLAAVLGKRYKQRVKNK-NH2)
